Key:
[1] = system: HT-29; experiment: Cytotoxicity against human HT-29 cells assessed as reduction in cell viability incubated fro 96 hrs by SRB assay; assay type: functional, cell-based; settings: HT-29, 96 h
How it was run: (§1)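 Sulforhodamine B photometric assay after 96 h treatment. Monolayers were grown in RPMI 1640 with L-glutamine, 10% heat-inactivated FBS and penicillin/streptomycin at 37 °C in humidified 5% CO2. Cut-off was 30 μM, or 60 μM for the parent. EC50 was averaged from at least three independent experiments, each in four replicates. Betulinic acid was the positive standard.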

[2] = system: A2780; experiment: Cytotoxicity against human A2780 cells assessed as reduction in cell viability incubated fro 96 hrs by SRB assay; assay type: functional, cell-based; settings: A2780, 96 h; how it was run: as §1
[3] = system: SW-1736; experiment: Cytotoxicity against human SW1736 cells assessed as reduction in cell viability incubated fro 96 hrs by SRB assay; assay type: functional, cell-based; settings: SW-1736, 96 h; how it was run: as §1
[4] = system: FaDu; experiment: Cytotoxicity against human FADU cells assessed as reduction in cell viability incubated fro 96 hrs by SRB assay; assay type: functional, cell-based
[5] = system: Leishmania infantum; experiment: Antileishmanial activity against Leishmania infantum MHOM/BR/70/BH46 intracellular amastigotes infected in canine DH82 cells assessed as as inhibition of cell growth at 1000 uM incubated for 48 hrs by ELISA method; assay type: functional; settings: MHOM/BR/70/BH46, DH82, 48 h, read-out: GI
[6] = system: A-375; experiment: Cytotoxicity against human A375 cells assessed as reduction in cell viability incubated fro 96 hrs by SRB assay; assay type: functional, cell-based; settings: A-375, 96 h; how it was run: as §1
[7] = Cytotoxicity in African green monkey BGM cells assessed as reduction in cell viability incubated for 48 hrs by MTT assay; assay type: cell-based; settings: chlorocebus aethiops
How it was run: (§2)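 MTT colorimetric assay with microscopic monitoring. CC50 is the concentration cytotoxic to 50% of BGM or HepG2 cells. Potassium antimonyl tartrate trihydrate was the positive control.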

[8] = Cytotoxicity in dog DH82 cells assessed as reduction in cell viability incubated for 48 hrs by MTT assay; assay type: cell-based, Canis lupus familiaris
How it was run: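 DH82 canine macrophage viability was monitored microscopically and by MTT colorimetric assay. CC50 is the concentration cytotoxic to 50% of DH82 cells. Potassium antimonyl tartrate trihydrate was the positive control.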

[9] = Selectivity index, ratio of CC50 for African green monkey BGM cells to IC50 for antileishmanial activity against Leishmania infantum MHOM/BR/70/BH46 intracellular amastigotes infected in canine DH82 cells; assay type: toxicity, cell-based; settings: read-out: Ratio CC50/IC50
How it was run: (§3)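 SI = CC50 in BGM or HepG2 cells (MTT) divided by the intracellular amastigote IC50.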

[10] = Cytotoxicity in human HepG2 cells assessed as reduction in cell viability incubated for 48 hrs by MTT assay; assay type: cell-based; how it was run: as §2
[11] = system: Leishmania infantum; experiment: Antiparasitic activity against Leishmania infantum; assay type: functional, organism-based
[12] = Selectivity index, ratio of CC50 for dog DH82 cells to IC50 for antileishmanial activity against Leishmania infantum MHOM/BR/70/BH46 intracellular amastigotes infected in canine DH82 cells; assay type: toxicity, cell-based; settings: read-out: Ratio CC50/IC50
How it was run: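 SI = CC50 in DH82 macrophages (MTT) divided by IC50 against intracellular L. infantum BH46 amastigotes.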

[13] = Selectivity index, ratio of CC50 for human HepG2 cells to IC50 for antileishmanial activity against Leishmania infantum MHOM/BR/70/BH46 intracellular amastigotes infected in canine DH82 cells; assay type: toxicity, cell-based; settings: read-out: Ratio CC50/IC50; how it was run: as §3

Compound | EC50 [1] | EC50 [2] | EC50 [3] | EC50 [4] | inhibition of growth at 1000 µM [5] | EC50 [6] | CC50 at 48 h [7] | CC50 at 48 h [8] | selectivity ratio [9] | CC50 at 48 h [10] | IC50 [11] | selectivity ratio [12] | selectivity ratio [13]
CC1(C)CC[C@]2(C(=O)OCc3cn(Cc4ccc(Cl)cc4)nn3)CC[C@]3(C)C(=CC[C@@H]4[C@@]5(C)CC[C@H](O)[C@@](C)(COCc6cn(Cc7ccc(Cl)cc7)nn6)[C@@H]5CC[C@]43C)[C@@H]2C1 | > 30 µM | > 30 µM | > 30 µM | > 30 µM | 1.6% | > 30 µM | – | – | – | – | – | – | –
CC1(C)CC[C@]2(C(=O)O)CC[C@]3(C)C(=CC[C@@H]4[C@@]5(C)CC[C@H](O)[C@@](C)(CO)[C@@H]5CC[C@]43C)[C@@H]2C1 [HEDERAGENIN] | > 60 µM | > 60 µM | > 60 µM | > 60 µM | 55.5% | > 60 µM | 57 µM | > 1000 µM | 0.9 | > 1000 µM | 61.6 µM | > 10 | > 16.2
CC1(C)CC[C@]2(C(=O)OCc3cn(Cc4cccc(Cl)c4)nn3)CC[C@]3(C)C(=CC[C@@H]4[C@@]5(C)CC[C@H](O)[C@@](C)(COCc6cn(Cc7cccc(Cl)c7)nn6)[C@@H]5CC[C@]43C)[C@@H]2C1 | > 30 µM | > 30 µM | > 30 µM | > 30 µM | 41.8% | > 30 µM | – | – | – | – | – | – | –
CC1(C)CC[C@]2(C(=O)OCc3cn(Cc4ccc(Br)cc4)nn3)CC[C@]3(C)C(=CC[C@@H]4[C@@]5(C)CC[C@H](O)[C@@](C)(COCc6cn(Cc7ccc(Br)cc7)nn6)[C@@H]5CC[C@]43C)[C@@H]2C1 | > 30 µM | > 30 µM | > 30 µM | > 30 µM | 9.8% | > 30 µM | – | – | – | – | – | – | –
CC1(C)CC[C@]2(C(=O)OCc3cn(CC(=O)c4ccc5ccccc5c4)nn3)CC[C@]3(C)C(=CC[C@@H]4[C@@]5(C)CC[C@H](O)[C@@](C)(COCc6cn(CC(=O)c7ccc8ccccc8c7)nn6)[C@@H]5CC[C@]43C)[C@@H]2C1 | > 30 µM | > 30 µM | > 30 µM | > 30 µM | 71.5% | > 30 µM | – | – | – | – | – | – | –
CC1(C)CC[C@]2(C(=O)OCc3cn(Cc4ccc(F)cc4F)nn3)CC[C@]3(C)C(=CC[C@@H]4[C@@]5(C)CC[C@H](O)[C@@](C)(CO)[C@@H]5CC[C@]43C)[C@@H]2C1 | – | – | – | – | – | – | – | – | – | – | 11 µM | – | –
CC1(C)CC[C@]2(C(=O)OCc3cn(Cc4ccccc4[N+](=O)[O-])nn3)CC[C@]3(C)C(=CC[C@@H]4[C@@]5(C)CC[C@H](O)[C@@](C)(COCc6cn(Cc7ccccc7[N+](=O)[O-])nn6)[C@@H]5CC[C@]43C)[C@@H]2C1 | > 30 µM | > 30 µM | > 30 µM | > 30 µM | 35% | > 30 µM | – | – | – | – | – | – | –
C=C(C)[C@@H]1CC[C@]2(C(=O)O)CC[C@]3(C)[C@H](CC[C@@H]4[C@@]5(C)CC[C@H](O)C(C)(C)[C@@H]5CC[C@]43C)[C@@H]12 [BETULINIC ACID] | – | – | 16.4 µM | 13.4 µM | – | 12 µM | – | – | – | – | – | – | –
Cc1ccc(Cn2cc(COC[C@@]3(C)[C@@H]4CC[C@]5(C)[C@H](CC=C6[C@@H]7CC(C)(C)CC[C@]7(C(=O)OCc7cn(Cc8ccc(C)cc8)nn7)CC[C@]65C)[C@@]4(C)CC[C@@H]3O)nn2)cc1 | 21.7 µM | 29.1 µM | > 30 µM | > 30 µM | 0% | 26.1 µM | – | – | – | – | – | – | –
Cc1cccc(Cn2cc(COC[C@@]3(C)[C@@H]4CC[C@]5(C)[C@H](CC=C6[C@@H]7CC(C)(C)CC[C@]7(C(=O)OCc7cn(Cc8cccc(C)c8)nn7)CC[C@]65C)[C@@]4(C)CC[C@@H]3O)nn2)c1 | > 30 µM | > 30 µM | > 30 µM | > 30 µM | 31.3% | > 30 µM | – | – | – | – | – | – | –
CC1(C)CC[C@]2(C(=O)OCc3cn(Cc4cccc([N+](=O)[O-])c4)nn3)CC[C@]3(C)C(=CC[C@@H]4[C@@]5(C)CC[C@H](O)[C@@](C)(COCc6cn(Cc7cccc([N+](=O)[O-])c7)nn6)[C@@H]5CC[C@]43C)[C@@H]2C1 | > 30 µM | > 30 µM | > 30 µM | > 30 µM | 21.4% | > 30 µM | – | – | – | – | – | – | –
CC1(C)CC[C@]2(C(=O)OCc3cn(Cc4cccc(Br)c4)nn3)CC[C@]3(C)C(=CC[C@@H]4[C@@]5(C)CC[C@H](O)[C@@](C)(COCc6cn(Cc7cccc(Br)c7)nn6)[C@@H]5CC[C@]43C)[C@@H]2C1 | > 30 µM | > 30 µM | > 30 µM | > 30 µM | 7.8% | > 30 µM | – | – | – | – | – | – | –
CC1(C)CC[C@]2(C(=O)NCc3cn(Cc4ccccc4[N+](=O)[O-])nn3)CC[C@]3(C)C(=CC[C@@H]4[C@@]5(C)CC[C@H](O)[C@@](C)(CO)[C@@H]5CC[C@]43C)[C@@H]2C1 | – | – | – | – | – | – | – | – | – | – | 2 to 6 µM | – | –
CC1(C)CC[C@]2(C(=O)OCc3cn(Cc4ccccc4)nn3)CC[C@]3(C)C(=CC[C@@H]4[C@@]5(C)CC[C@H](O)[C@@](C)(COCc6cn(Cc7ccccc7)nn6)[C@@H]5CC[C@]43C)[C@@H]2C1 | > 30 µM | > 30 µM | > 30 µM | > 30 µM | 17.7% | > 30 µM | – | – | – | – | – | – | –
CC1(C)CC[C@]2(C(=O)NCc3cn(Cc4ccc(Cl)cc4)nn3)CC[C@]3(C)C(=CC[C@@H]4[C@@]5(C)CC[C@H](O)[C@@](C)(CO)[C@@H]5CC[C@]43C)[C@@H]2C1 | – | – | – | – | – | – | – | – | – | – | 2 to 6 µM | – | –
CC1(C)CC[C@]2(C(=O)OCc3cn(Cc4ccccc4Cl)nn3)CC[C@]3(C)C(=CC[C@@H]4[C@@]5(C)CC[C@H](O)[C@@](C)(COCc6cn(Cc7ccccc7Cl)nn6)[C@@H]5CC[C@]43C)[C@@H]2C1 | 27 µM | > 30 µM | > 30 µM | > 30 µM | 4.1% | > 30 µM | – | – | – | – | – | – | –
CC1(C)CC[C@]2(C(=O)OCc3cn(Cc4ccccc4[N+](=O)[O-])nn3)CC[C@]3(C)C(=CC[C@@H]4[C@@]5(C)CC[C@H](O)[C@@](C)(CO)[C@@H]5CC[C@]43C)[C@@H]2C1 | – | – | – | – | – | – | – | – | – | – | 32 to 34 µM | – | –
CC1(C)CC[C@]2(C(=O)OCc3cn(Cc4ccccc4Br)nn3)CC[C@]3(C)C(=CC[C@@H]4[C@@]5(C)CC[C@H](O)[C@@](C)(COCc6cn(Cc7ccccc7Br)nn6)[C@@H]5CC[C@]43C)[C@@H]2C1 | > 30 µM | > 30 µM | > 30 µM | > 30 µM | 53.4% | > 30 µM | – | – | – | – | – | – | –
CC1(C)CC[C@]2(C(=O)OCc3cn(CC(=O)c4ccccc4)nn3)CC[C@]3(C)C(=CC[C@@H]4[C@@]5(C)CC[C@H](O)[C@@](C)(COCc6cn(CC(=O)c7ccccc7)nn6)[C@@H]5CC[C@]43C)[C@@H]2C1 | > 30 µM | > 30 µM | > 30 µM | > 30 µM | 0% | > 30 µM | – | – | – | – | – | – | –
